Assay results from different studies.
Lines come from different studies, so protocols differ.
Target: G protein-coupled receptor kinase 6 (GRK6, Homo sapiens, UniProt P43250)

| Compound | test | conditions | quantity | value |
| --- | --- | --- | --- | --- |
| CC(C)(O)[C@H]1CC[C@H](Nc2ccc3ncc(-c4cccc(C(F)(F)F)c4)n3n2)CC1 | enzyme activity, inhibitor | 1 µM | remaining activity | 90.6% |
| O=C1NC(=O)c2cc(Nc3ccc(F)cc3)c(Nc3ccc(F)cc3)cc21 | cell-free assay | 0.5 µM | remaining signal | 98.7% |
| CCCOc1ccc(OC)c(F)c1C(=O)c1ccc(C(=O)N[C@@H]2CNC[C@H]2NC(=O)c2ccc3[nH]ncc3c2)cc1 | enzyme activity, inhibitor | 10 µM | remaining activity | 104% |
| COc1cc(Cl)c(C(=O)N[C@@H](CN[C@H]2CC[C@@H](N)CC2)Cc2ccc(C#N)cc2)cc1-c1ccc(CN[C@H](C)c2ccc(C)cc2)o1 | enzyme activity, inhibitor | 1 µM | remaining activity | 100% |
| COc1cc2ncnc(Nc3ccc(Oc4ccccc4)c(C)c3C)c2cc1OC | enzyme activity, inhibitor | 1 µM | inhibition | -2% |
| O=C1Nc2ccc(Cl)cc2C1=Cc1cc(Cl)c(O)c(Cl)c1 | cell-free assay | 0.5 µM | remaining signal | 89.6% |
| Cc1ccc(Nc2nccc(N(C)c3ccc4c(C)n(C)nc4c3)n2)cc1S(N)(=O)=O | enzyme activity, inhibitor | 0.3 µM | inhibition | 11% |
| CC(C)(C)c1nc2c(s1)c1nc(N)ncc1c1ccc(NS(=O)(=O)c3c(F)cccc3F)c(F)c12 | enzyme activity, inhibitor, radiometric | 1 µM | remaining activity | 76% |
| Cc1sc(C(=O)NC2COC2)cc1-n1cc(NC(=O)Nc2c(F)cccc2Cl)cn1 | enzyme activity, inhibitor | 10 µM | remaining activity | 91.5% |
| CNC(=O)c1cc(Oc2ccc(NC(=O)Nc3ccc(Cl)c(C(F)(F)F)c3)cc2)ccn1 | enzyme activity, inhibitor | 10 µM | inhibition | 1% |
| CCCS(=O)(=O)Nc1ccc(F)c(C(=O)c2c[nH]c3ncc(-c4ccc(Cl)cc4)cc23)c1F | enzyme activity, inhibitor | 1 µM | inhibition | < 10% |
| Cc1cc(NC(=O)c2cccc3cc(-c4cccc5[nH]nc(N)c45)ccc23)ccc1F | enzyme activity, inhibitor | 0.1 µM | activity vs control | 93% |
| CCN(CC)CCNC(=O)c1c(C)[nH]c(/C=C2\C(=O)Nc3ccc(F)cc32)c1C | enzyme activity, inhibitor | 0.3 µM | inhibition | 31% |
